Measurements from ChEMBL document CHEMBL1127562, “N-substituted spirosuccinimide, spiropyridazine, spiroazetidine, and acetic acid aldose reductase inhibitors derived from isoquinoline-1,3-diones. 2” (J Med Chem, 1994).
Blank lines part the entries; values can stand above or below the compound they belong to. The source made the active and inactive calls. The calls are words filed in the database; no cut-off is given here.

Assays:
Rattus norvegicus [1] = assay: Tested for in vivo inhibition of galactitol accumulation in the lens of galactose-fed rats at the dose of 1.1 (mg/kg/day); NS=Not significant; assay type: functional, organism-based; conditions: Lens of camera-type eye
Rattus norvegicus [2] = assay: Tested for in vivo inhibition of galactitol accumulation in the sciatic nerve of galactose-fed rats at the dose of 1.1 (mg/kg/day); assay type: functional
Outline: (§1)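 Rats were given a 20% galactose diet for 4 days, with the test compound administered in the diet. Sciatic nerve galactitol accumulation was measured, and activity is given as % inhibition at the stated daily dose (mg/kg/day). Values are mean ± SEM, n = 6 animals; p < 0.01 unless indicated. NS means no significant inhibition of polyol accumulation.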

[3] = biological target: Aldo-keto reductase family 1 member B1 (Bos taurus) (UniProt P16116); assay: Inhibition of aldose reductase activity in partially purified bovine lens preparation at 10e-5 M
Outline: (§2)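 Partially purified bovine lens aldose reductase. Reduction of DL-glyceraldehyde substrate followed spectrophotometrically. Activity expressed as average inhibition at the tested concentrations, 1×10^-5, 1×10^-6, 1×10^-7 and 4×10^-6 M as printed; IC50 in M where given.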

Rattus norvegicus [4] = assay: Tested for in vivo inhibition of galactitol accumulation in the sciatic nerve of galactose-fed rats at the dose of 27.1 (mg/kg/day); assay type: functional; outline: as §1
Rattus norvegicus [5] = assay: Tested for in vivo inhibition of galactitol accumulation in the lens of galactose-fed rats at the dose of 27.1 (mg/kg/day); assay type: functional, Lens of camera-type eye
Rattus norvegicus [6] = assay: Tested for in vivo inhibition of galactitol accumulation in the sciatic nerve of galactose-fed rats at the dose of 27.5 (mg/kg/day); assay type: functional; outline: as §1
Rattus norvegicus [7] = assay: Tested for in vivo inhibition of galactitol accumulation in the lens of galactose-fed rats at the dose of 27.5 (mg/kg/day); assay type: functional, Lens of camera-type eye
Rattus norvegicus [8] = assay: Tested for in vivo inhibition of galactitol accumulation in the sciatic nerve of galactose-fed rats at the dose of 50.9 (mg/kg/day); assay type: functional
Outline: (§3)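 Rats fed a 20% galactose diet for 4 days, with test compound given in the diet at the stated daily dose (mg/kg/day). Read-out is inhibition of galactitol (polyol) accumulation in sciatic nerve. Values are % inhibition, mean ± SEM of six animals; p < 0.01 unless marked (some p < 0.05). NS = no significant inhibition of polyol accumulation. Tolrestat was the reference standard.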

Rattus norvegicus [9] = assay: Tested for in vivo inhibition of galactitol accumulation in the lens of galactose-fed rats at the dose of 50.9 (mg/kg/day); assay type: functional, Lens of camera-type eye
Rattus norvegicus [10] = assay: Tested for in vivo inhibition of galactitol accumulation in the sciatic nerve galactose-fed rats at the dose of 25.9 (mg/kg/day); assay type: functional; outline: as §1
Rattus norvegicus [11] = assay: Tested for in vivo inhibition of galactitol accumulation in the lens of galactose-fed rats at the dose of 25.9 (mg/kg/day); NS=Not significant; assay type: functional, organism-based; conditions: Lens of camera-type eye
Rattus norvegicus [12] = assay: Tested for in vivo inhibition of galactitol accumulation in the sciatic nerve of galactose-fed rats at the dose of 9.5 (mg/kg/day); assay type: functional; outline: as §3
Rattus norvegicus [13] = assay: Tested for in vivo inhibition of galactitol accumulation in the sciatic nerve of galactose-fed rats at the dose of 9.8 (mg/kg/day); assay type: functional; outline: as §3
Rattus norvegicus [14] = assay: Tested for in vivo inhibition of galactitol accumulation in the lens of galactose-fed rats; assay type: functional, organism-based; conditions: Lens of camera-type eye
[15] = biological target: Aldo-keto reductase family 1 member B1 (Bos taurus, UniProt P16116); assay: Compound was tested in vitro for inhibition of aldose reductase activity in partially purified bovine lens preparation; outline: as §2
Rattus norvegicus [16] = assay: Tested for in vivo inhibition of galactitol accumulation in the sciatic nerve of galactose-fed rats; assay type: functional, organism-based
Rattus norvegicus [17] = assay: Tested for in vivo inhibition of galactitol accumulation in the sciatic nerve of galactose-fed rats at the dose of 93.6 (mg/kg/day); assay type: functional; outline: as §3
Rattus norvegicus [18] = assay: Tested for in vivo inhibition of galactitol accumulation in the lens of galactose-fed rats at the dose of 49.3 (mg/kg/day); NS=Not significant; assay type: functional, organism-based; conditions: Lens of camera-type eye
Rattus norvegicus [19] = assay: Tested for in vivo inhibition of galactitol accumulation in the sciatic nerve of galactose-fed rats at the dose of 49.3 (mg/kg/day); assay type: functional; outline: as §3
Rattus norvegicus [20] = assay: Tested for in vivo inhibition of galactitol accumulation in the lens of galactose-fed rats at the dose of 93.6 (mg/kg/day); NS=Not significant; assay type: functional, organism-based; conditions: Lens of camera-type eye
Outline: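 Galactosemic rats were fed 20% galactose for 4 days, with the compound mixed into the diet. […] galactitol accumulation was measured, and activity is given as % inhibition at the stated daily dose (mg/kg/day). Values are mean ± SEM of six animals; p < 0.01 unless indicated. NS means no significant inhibition of polyol accumulation.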

Rattus norvegicus [21] = assay: Tested for in vivo inhibition of galactitol accumulation in the sciatic nerve of galactose-fed rats at the dose of 1.0 (mg/kg/day); assay type: functional; outline: as §1
Rattus norvegicus [22] = assay: Tested for in vivo inhibition of galactitol accumulation in the sciatic nerve of galactose-fed rats at the dose of 55.4 (mg/kg/day); assay type: functional; outline: as §3

inhibition [3]: inactive
Compound: CCC(CC)=NN1C(=O)CC2(C(=O)N(Cc3ccc(Br)cc3F)C(=O)c3ccccc32)C1=O (centres undefined)
Inhibition (Rattus norvegicus [8]): 98%
Inhibition (Rattus norvegicus [9]): 71%

inhibition [3]: inactive
Compound: CN1C(=O)CC2(C1=O)C(=O)N(Cc1ccc(Cl)cc1)C(=O)c1ccccc12 (centres undefined)
Inhibition (Rattus norvegicus [13]): 35%

EC50 (Rattus norvegicus [14]): 10 mg/kg/day
IC50 [15]: 23 nM
Compound: O=C1CC2(C(=O)N1)C(=O)N(Cc1ccc(Br)cc1F)C(=O)c1ccccc12 (centres undefined)
ED50 (Rattus norvegicus [16]): 0.3 mg/kg/day

inhibition [3]: 83%
Compound: COC(=O)NC(=O)CC1C(=O)N(Cc2nc3cc(C(F)(F)F)ccc3s2)C(=O)c2ccc(F)cc21 (centres undefined)
Inhibition (Rattus norvegicus [17]): 59%
inhibition (Rattus norvegicus [18]): inactive
Inhibition (Rattus norvegicus [19]): 39%
inhibition (Rattus norvegicus [20]): inactive

inhibition [3]: inactive
Compound: CN1C(=O)CC2(C(=O)N(Cc3ccc(Br)cc3F)C(=O)c3ccccc32)C(=O)N1C (centres undefined)
Inhibition (Rattus norvegicus [22]): 76%

Continued, compound first:

Compound: CC(C)=NN1C(=O)CC2(C(=O)N(Cc3ccc(Br)cc3F)C(=O)c3ccc(F)cc32)C1=O (centres undefined)
inhibition (Rattus norvegicus [1]): inactive
Inhibition (Rattus norvegicus [2]): 47%
inhibition [3]: inactive
Inhibition (Rattus norvegicus [4]): 84%
Inhibition (Rattus norvegicus [5]): 58%

Compound: CN1C(=O)c2ccc(Br)cc2C2(CC(=O)N2)C1=O (centres undefined)
Inhibition (Rattus norvegicus [6]): 54%
Inhibition (Rattus norvegicus [7]): 36%

Compound: COC(=O)NC(=O)CC1C(=O)N(Cc2ccc(Br)cc2F)C(=O)c2ccc(F)cc21 (centres undefined)
Inhibition (Rattus norvegicus [10]): 78%
inhibition [3]: 55%
inhibition (Rattus norvegicus [11]): inactive

Compound: CN1C(=O)CC2(C1=O)C(=O)N(Cc1nc3cc(C(F)(F)F)ccc3s1)C(=O)c1ccccc12 (centres undefined)
inhibition [3]: inactive
Inhibition (Rattus norvegicus [12]): 82%

Compound: CN1C(=O)CC2(C1=O)C(=O)N(Cc1ccc(Br)cc1F)C(=O)c1ccc(F)cc12 (centres undefined)
inhibition [3]: inactive
Inhibition (Rattus norvegicus [21]): 28%
